Source: ChEMBL document CHEMBL4689842, “EUbOPEN Chemogenomics Library wave 1” (2021)

Experiments:
Assay type in all cases: toxicity, cell-based
U2OS [1] = experiment: Incucyte cell viability with U2OS; conditions: human, 10 µM, compound concentration 10 uM; also: filed as whole numbers so only -1 and 0 and 1 occur
HEK-293T = experiment: Incucyte cell viability with HEK293T; conditions: human, 10 µM, compound concentration 10 uM; also: filed as whole numbers so only -1 and 0 and 1 occur
U2OS [2] = experiment: Multiplex assay against U2OS; conditions: human
Method in brief: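 At seeding, live cells were stained with Hoechst33342, BioTracker Green Microtubule Cytoskeleton Dye, MitoTracker Red and Annexin V Alexa Fluor 680. After compound addition they were imaged on a CQ1 microscope at 37°C and 5% CO2, and CellPathfinder machine-learning gating sorted them into Hoechst high-intensity objects or normal cells, with normal cells further split into healthy, pyknosed or fragmented nuclei and pyknosed cells into mitotic or apoptotic. Tubulin, mitochondrial-mass and membrane-permeability phenotypes are given as per cents of cells with healthy nuclei.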

[3] = 0 h, replicate number 1, timepoint 0 hours
[4] = 6 h, replicate number 2, timepoint 6 hours
[5] = 12 h, replicate number 1, timepoint 12 hours
[6] = 18 h, replicate number 1, timepoint 18 hours
[7] = 24 h, replicate number 1, timepoint 24 hours
[8] = 12 h, 1 µM, compound concentration 1 uM, replicate 1
[9] = 12 h, 1 µM, compound concentration 1 uM, replicate 2
[10] = 12 h, 10 µM, compound concentration 10 uM, replicate 1
[11] = 12 h, 10 µM, compound concentration 10 uM, replicate 2
[12] = 24 h, 1 µM, compound concentration 1 uM, replicate 1
[13] = 24 h, 1 µM, compound concentration 1 uM, replicate 2
[14] = 24 h, 10 µM, compound concentration 10 uM, replicate 1
[15] = 24 h, 10 µM, compound concentration 10 uM, replicate 2
[16] = 48 h, 1 µM, compound concentration 1 uM, replicate 1
[17] = 48 h, 1 µM, compound concentration 1 uM, replicate 2
[18] = 48 h, 10 µM, compound concentration 10 uM, replicate 1
[19] = 48 h, 10 µM, compound concentration 10 uM, replicate 2

In the case of `CN(c1cc(C(F)(F)F)nc(OCCC(=O)O)n1)c1cccc2c1CCC2`, the “Growth Rate” value (U2OS [1]; [3]) is reported as 0, the “Growth Rate” value (U2OS [1]; [4]) is reported as 0 and the “Growth Rate” value (U2OS [1]; [5]) is reported as 0. For the same compound, the “Growth Rate” value (U2OS [1]; [6]) was 0, the “Growth Rate” value (U2OS [1]; [7]) was 0 and the “Growth Rate” value (HEK-293T; [3]) was 0. The “Growth Rate” value (HEK-293T; [4]) was 0, the “Growth Rate” value (HEK-293T; [5]) was 1 and the “Growth Rate” value (HEK-293T; [6]) was 1. The “Growth Rate” value (HEK-293T; [7]) was 1, the “Population Apoptotic (%)” value (U2OS [2]; [8]) was 33% and the “Population Fragmented Nuclei (%)” value (U2OS [2]; [8]) was 24%. For the same compound, the “Population Healthy Nuclei (%)” value (U2OS [2]; [8]) was 64%, the “Population Hoechst High Intensity Objects (%)” value (U2OS [2]; [8]) was 11% and the “Population Membrane Permeable-Phenotype (%)” value (U2OS [2]; [8]) was 8%. For the same compound, the “Population Mitochondria Different-Phenotype (%)” value (U2OS [2]; [8]) was 12%, the “Population Mitotic Cells (%)” value (U2OS [2]; [8]) was 66% and the “Population Normal (%)” value (U2OS [2]; [8]) was 88%. For the same compound, the “Population Pyknosed Nuclei (%)” value (U2OS [2]; [8]) was 11%, the “Population Tubulin-Different-Phenotype (%)” value (U2OS [2]; [8]) was 10% and the “Total Cell Count” value (U2OS [2]; [8]) was 191. The “Population Apoptotic (%)” value (U2OS [2]; [9]) was 0%, the “Population Fragmented Nuclei (%)” value (U2OS [2]; [9]) was 9% and the “Population Healthy Nuclei (%)” value (U2OS [2]; [9]) was 80%. For the same compound, the “Population Hoechst High Intensity Objects (%)” value (U2OS [2]; [9]) was 12%, the “Population Membrane Permeable-Phenotype (%)” value (U2OS [2]; [9]) was 4% and the “Population Mitochondria Different-Phenotype (%)” value (U2OS [2]; [9]) was 20%. For the same compound, the “Population Mitotic Cells (%)” value (U2OS [2]; [9]) was 100%, the “Population Normal (%)” value (U2OS [2]; [9]) was 87% and the “Population Pyknosed Nuclei (%)” value (U2OS [2]; [9]) was 9%. The “Population Tubulin-Different-Phenotype (%)” value (U2OS [2]; [9]) was 28%, the “Total Cell Count” value (U2OS [2]; [9]) was 65 and the “Population Apoptotic (%)” value (U2OS [2]; [10]) was 23%. For the same compound, the “Population Fragmented Nuclei (%)” value (U2OS [2]; [10]) was 11%, the “Population Healthy Nuclei (%)” value (U2OS [2]; [10]) was 77% and the “Population Hoechst High Intensity Objects (%)” value (U2OS [2]; [10]) was 5%. The “Population Membrane Permeable-Phenotype (%)” value (U2OS [2]; [10]) was 9%, the “Population Mitochondria Different-Phenotype (%)” value (U2OS [2]; [10]) was 13% and the “Population Mitotic Cells (%)” value (U2OS [2]; [10]) was 76%. The “Population Normal (%)” value (U2OS [2]; [10]) was 94%, the “Population Pyknosed Nuclei (%)” value (U2OS [2]; [10]) was 11% and the “Population Tubulin-Different-Phenotype (%)” value (U2OS [2]; [10]) was 15%. The “Total Cell Count” value (U2OS [2]; [10]) was 149, the “Population Apoptotic (%)” value (U2OS [2]; [11]) was 0% and the “Population Fragmented Nuclei (%)” value (U2OS [2]; [11]) was 13%. The “Population Healthy Nuclei (%)” value (U2OS [2]; [11]) was 86%, the “Population Hoechst High Intensity Objects (%)” value (U2OS [2]; [11]) was 14% and the “Population Membrane Permeable-Phenotype (%)” value (U2OS [2]; [11]) was 4%. The “Population Mitochondria Different-Phenotype (%)” value (U2OS [2]; [11]) was 10%, the “Population Mitotic Cells (%)” value (U2OS [2]; [11]) was 0% and the “Population Normal (%)” value (U2OS [2]; [11]) was 85%. For the same compound, the “Population Pyknosed Nuclei (%)” value (U2OS [2]; [11]) was 0%, the “Population Tubulin-Different-Phenotype (%)” value (U2OS [2]; [11]) was 30% and the “Total Cell Count” value (U2OS [2]; [11]) was 71. For the same compound, the “Population Apoptotic (%)” value (U2OS [2]; [12]) was 40%, the “Population Fragmented Nuclei (%)” value (U2OS [2]; [12]) was 16% and the “Population Healthy Nuclei (%)” value (U2OS [2]; [12]) was 77%. For the same compound, the “Population Hoechst High Intensity Objects (%)” value (U2OS [2]; [12]) was 7%, the “Population Membrane Permeable-Phenotype (%)” value (U2OS [2]; [12]) was 6% and the “Population Mitochondria Different-Phenotype (%)” value (U2OS [2]; [12]) was 10%. The “Population Mitotic Cells (%)” value (U2OS [2]; [12]) was 60%, the “Population Normal (%)” value (U2OS [2]; [12]) was 92% and the “Population Pyknosed Nuclei (%)” value (U2OS [2]; [12]) was 6%. For the same compound, the “Population Tubulin-Different-Phenotype (%)” value (U2OS [2]; [12]) was 5%, the “Total Cell Count” value (U2OS [2]; [12]) was 200 and the “Population Apoptotic (%)” value (U2OS [2]; [13]) was 0%. For the same compound, the “Population Fragmented Nuclei (%)” value (U2OS [2]; [13]) was 4%, the “Population Healthy Nuclei (%)” value (U2OS [2]; [13]) was 95% and the “Population Hoechst High Intensity Objects (%)” value (U2OS [2]; [13]) was 8%. The “Population Membrane Permeable-Phenotype (%)” value (U2OS [2]; [13]) was 2%, the “Population Mitochondria Different-Phenotype (%)” value (U2OS [2]; [13]) was 13% and the “Population Mitotic Cells (%)” value (U2OS [2]; [13]) was 0%. The “Population Normal (%)” value (U2OS [2]; [13]) was 91%, the “Population Pyknosed Nuclei (%)” value (U2OS [2]; [13]) was 0% and the “Population Tubulin-Different-Phenotype (%)” value (U2OS [2]; [13]) was 30%. For the same compound, the “Total Cell Count” value (U2OS [2]; [13]) was 68, the “Population Apoptotic (%)” value (U2OS [2]; [14]) was 52% and the “Population Fragmented Nuclei (%)” value (U2OS [2]; [14]) was 8%. The “Population Healthy Nuclei (%)” value (U2OS [2]; [14]) was 84%, the “Population Hoechst High Intensity Objects (%)” value (U2OS [2]; [14]) was 3% and the “Population Membrane Permeable-Phenotype (%)” value (U2OS [2]; [14]) was 5%. The “Population Mitochondria Different-Phenotype (%)” value (U2OS [2]; [14]) was 10%, the “Population Mitotic Cells (%)” value (U2OS [2]; [14]) was 47% and the “Population Normal (%)” value (U2OS [2]; [14]) was 96%. The “Population Pyknosed Nuclei (%)” value (U2OS [2]; [14]) was 7%, the “Population Tubulin-Different-Phenotype (%)” value (U2OS [2]; [14]) was 14% and the “Total Cell Count” value (U2OS [2]; [14]) was 176. For the same compound, the “Population Apoptotic (%)” value (U2OS [2]; [15]) was 0%, the “Population Fragmented Nuclei (%)” value (U2OS [2]; [15]) was 13% and the “Population Healthy Nuclei (%)” value (U2OS [2]; [15]) was 81%. The “Population Hoechst High Intensity Objects (%)” value (U2OS [2]; [15]) was 13%, the “Population Membrane Permeable-Phenotype (%)” value (U2OS [2]; [15]) was 3% and the “Population Mitochondria Different-Phenotype (%)” value (U2OS [2]; [15]) was 13%. The “Population Mitotic Cells (%)” value (U2OS [2]; [15]) was 100%, the “Population Normal (%)” value (U2OS [2]; [15]) was 86% and the “Population Pyknosed Nuclei (%)” value (U2OS [2]; [15]) was 5%. For the same compound, the “Population Tubulin-Different-Phenotype (%)” value (U2OS [2]; [15]) was 44%, the “Total Cell Count” value (U2OS [2]; [15]) was 79 and the “Population Apoptotic (%)” value (U2OS [2]; [16]) was 43%. For the same compound, the “Population Fragmented Nuclei (%)” value (U2OS [2]; [16]) was 7%, the “Population Healthy Nuclei (%)” value (U2OS [2]; [16]) was 86% and the “Population Hoechst High Intensity Objects (%)” value (U2OS [2]; [16]) was 5%. The “Population Membrane Permeable-Phenotype (%)” value (U2OS [2]; [16]) was 4%, the “Population Mitotic Cells (%)” value (U2OS [2]; [16]) was 56% and the “Population Normal (%)” value (U2OS [2]; [16]) was 94%. For the same compound, the “Population Pyknosed Nuclei (%)” value (U2OS [2]; [16]) was 6%, the “Population Tubulin-Different-Phenotype (%)” value (U2OS [2]; [16]) was 8% and the “Total Cell Count” value (U2OS [2]; [16]) was 200. For the same compound, the “Population Apoptotic (%)” value (U2OS [2]; [17]) was 40%, the “Population Fragmented Nuclei (%)” value (U2OS [2]; [17]) was 6% and the “Population Healthy Nuclei (%)” value (U2OS [2]; [17]) was 88%. The “Population Hoechst High Intensity Objects (%)” value (U2OS [2]; [17]) was 6%, the “Population Membrane Permeable-Phenotype (%)” value (U2OS [2]; [17]) was 5% and the “Population Mitochondria Different-Phenotype (%)” value (U2OS [2]; [17]) was 15%. For the same compound, the “Population Mitotic Cells (%)” value (U2OS [2]; [17]) was 60%, the “Population Normal (%)” value (U2OS [2]; [17]) was 93% and the “Population Pyknosed Nuclei (%)” value (U2OS [2]; [17]) was 4%. The “Population Tubulin-Different-Phenotype (%)” value (U2OS [2]; [17]) was 24%, the “Total Cell Count” value (U2OS [2]; [17]) was 81 and the “Population Apoptotic (%)” value (U2OS [2]; [18]) was 50%. For the same compound, the “Population Fragmented Nuclei (%)” value (U2OS [2]; [18]) was 5%, the “Population Healthy Nuclei (%)” value (U2OS [2]; [18]) was 89% and the “Population Hoechst High Intensity Objects (%)” value (U2OS [2]; [18]) was 2%. For the same compound, the “Population Membrane Permeable-Phenotype (%)” value (U2OS [2]; [18]) was 2%, the “Population Mitochondria Different-Phenotype (%)” value (U2OS [2]; [18]) was 9% and the “Population Mitotic Cells (%)” value (U2OS [2]; [18]) was 50%. The “Population Normal (%)” value (U2OS [2]; [18]) was 97%, the “Population Pyknosed Nuclei (%)” value (U2OS [2]; [18]) was 4% and the “Population Tubulin-Different-Phenotype (%)” value (U2OS [2]; [18]) was 15%. The “Total Cell Count” value (U2OS [2]; [18]) was 251, the “Population Apoptotic (%)” value (U2OS [2]; [19]) was 20% and the “Population Fragmented Nuclei (%)” value (U2OS [2]; [19]) was 8%. For the same compound, the “Population Healthy Nuclei (%)” value (U2OS [2]; [19]) was 87%, the “Population Hoechst High Intensity Objects (%)” value (U2OS [2]; [19]) was 6% and the “Population Membrane Permeable-Phenotype (%)” value (U2OS [2]; [19]) was 1%. The “Population Mitochondria Different-Phenotype (%)” value (U2OS [2]; [19]) was 6%, the “Population Mitotic Cells (%)” value (U2OS [2]; [19]) was 80% and the “Population Normal (%)” value (U2OS [2]; [19]) was 93%. For the same compound, the “Population Pyknosed Nuclei (%)” value (U2OS [2]; [19]) was 3%, the “Population Tubulin-Different-Phenotype (%)” value (U2OS [2]; [19]) was 38% and the “Total Cell Count” value (U2OS [2]; [19]) was 113.
